From ChEMBL document CHEMBL3425428, “Sesquiterpenoid tropolone glycosides from Liriosma ovata” (J Nat Prod, 2015)

Tests used:
[1] = biological target: Human immunodeficiency virus type 1 reverse transcriptase (Human immunodeficiency virus 1, UniProt Q72547); experiment: Inhibition of human immunodeficiency virus-1 reverse transcriptase associated RNase H activity using 18-nucleotide 3,-fluorescein-labeled RNA substrate by fluorescence resonance energy transfer assay
Outline: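 Inhibition of HIV RT-associated RNase H activity was measured by a previously described method, with β-thujaplicinol as positive control and IC50 as the readout.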

[2] = system: Human immunodeficiency virus 1; experiment: Antiviral activity against HIV1 infected in human H9 cells assessed as protection against virus-induced cytopathic effect by tetrazolium reduction based colorimetric technique; assay type: functional, organism-based
Outline: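 HIV cytopathicity assay run by a previously reported protocol. Compounds tested at up to 50 μM, with dideoxycytidine as positive control.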

CEM-SS = experiment: Cytotoxicity against human CEM-SS cells assessed as cell growth inhibition; assay type: cell-based
Outline: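 CEM-SS cells were exposed to compounds at concentrations up to 50 μM, and cytotoxicity was scored as cell growth inhibition.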

IC50 [1] | EC50 ([2]; h9) | EC50 ([2]; Human immunodeficiency virus 1, H9, read-out: EC50) | Structure (SMILES) | IC50 (CEM-SS)
34 µM | Not Active | – | C=C(C)[C@@H]1CCc2cc(O[C@@H]3O[C@H](COC(=O)CC(C)(O)CC(=O)O)[C@@H](O)[C@H](O)[C@H]3O)c(=O)cc(C)c2C1 (stereo partly specified) | > 50 µM
– | – | 0.079 µM | Nc1ccn([C@H]2CC[C@@H](CO)O2)c(=O)n1 [ZALCITABINE] | 61 µM
> 50 µM | Not Active | – | Cc1cc(=O)c(O[C@@H]2O[C@H](COC(=O)CC(C)(O)CC(=O)O)[C@@H](O)[C@H](O)[C@H]2O)cc2c1C[C@H](C(C)(C)O)CC2 (stereo partly specified) | > 50 µM
0.26 µM | Not Active | – | CC(C)c1ccc(O)c(=O)c(O)c1 [BETA-THUJAPLICINOL] | 2.3 µM
